Reference: ChEMBL document CHEMBL1155066, “Discovery of selective and nonpeptidic cathepsin S inhibitors” (Bioorg Med Chem Lett, 2008)
Active and inactive are the calls of the source. The calls are words filed in the database; no cut-off is given here.

Tests used:
Cathepsin S = Cathepsin S (Homo sapiens, UniProt P25774); assay: Inhibition of human recombinant cathepsin S by fluorescence assay
In short: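 Recombinant human Cat S, fluorometric readout using Z-Leu-Leu-Arg-AMC substrate; IC50 reported.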

Cathepsin K = biological target: T1, Cathepsin K (Homo sapiens, UniProt P43235); assay: Inhibition of human recombinant cathepsin K by fluorescence assay
T1 sequence (P43235 whole entry): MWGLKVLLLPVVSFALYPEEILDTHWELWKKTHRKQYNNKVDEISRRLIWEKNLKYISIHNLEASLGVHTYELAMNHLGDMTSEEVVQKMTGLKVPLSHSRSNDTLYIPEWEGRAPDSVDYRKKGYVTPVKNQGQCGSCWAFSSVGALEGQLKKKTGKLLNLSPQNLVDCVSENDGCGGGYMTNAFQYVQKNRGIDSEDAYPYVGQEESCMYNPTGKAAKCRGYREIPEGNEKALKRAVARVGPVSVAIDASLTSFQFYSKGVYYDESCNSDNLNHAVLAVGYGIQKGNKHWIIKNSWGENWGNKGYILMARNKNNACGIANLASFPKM
In short: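 Fluorometric assay with recombinant human Cat K; Z-Phe-Arg-AMC substrate; IC50 determined.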

Procathepsin L = Procathepsin L (Homo sapiens, UniProt P07711); assay: Inhibition of human recombinant cathepsin L by fluorescence assay
Chain of Procathepsin L (P07711 whole entry): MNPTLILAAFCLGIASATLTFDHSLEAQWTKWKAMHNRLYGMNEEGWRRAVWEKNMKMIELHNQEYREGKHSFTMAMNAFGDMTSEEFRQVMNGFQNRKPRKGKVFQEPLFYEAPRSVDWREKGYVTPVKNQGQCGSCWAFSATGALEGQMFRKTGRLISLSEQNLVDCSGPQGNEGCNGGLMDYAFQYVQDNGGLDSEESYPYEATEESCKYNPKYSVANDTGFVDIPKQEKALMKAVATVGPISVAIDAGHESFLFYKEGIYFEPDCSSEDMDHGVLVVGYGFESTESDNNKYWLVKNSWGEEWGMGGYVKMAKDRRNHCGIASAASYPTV
In short: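 Recombinant human Cat L measured fluorometrically with Z-Phe-Arg-AMC as substrate; IC50 reported.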

[1] = Cmax in Sprague-Dawley rat at 1.0 mg/kg, po; format: ADME, organism-based; parameters: dose 1 mg/kg, route oral; conditions: in vivo
[2] = AUC in Sprague-Dawley rat at 1.0 mg/kg, po; format: ADME, organism-based; parameters: dose 1 mg/kg, route oral; conditions: plasma
[3] = Plasma clearance in Sprague-Dawley rat at 1.0 mg/kg, iv or 3.0 mg/kg, po; format: ADME, organism-based
[4] = Half life in Sprague-Dawley rat at 1.0 mg/kg, iv; format: ADME, organism-based; parameters: dose 1 mg/kg, route intravenous; conditions: in vivo
[5] = Oral bioavailability in Sprague-Dawley rat at 3.0mg/kg, po; format: ADME, organism-based; conditions: in vivo, 3 mg/kg
[6] = biological target: Cathepsin S (Mus musculus) (UniProt O70370); assay: Inhibition of cathepsin S in mouse splenocytes assessed as MHC2 associated invariant chain degradation at 1 uM; format: cell-based
In short: (§1)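 Cellular secondary assay in mouse splenocytes; degradation of MHC class II associated invariant chain monitored after compound exposure at a single concentration.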

[7] = biological target: Cathepsin S (Mus musculus) (UniProt O70370); assay: Inhibition of cathepsin S in mouse splenocytes assessed as MHC2 associated invariant chain degradation at 10 uM; format: cell-based; in short: as §1
[8] = Plasma clearance in Sprague-Dawley rat at 1.6 mg/kg, iv or 4.0 mg/kg, po; format: ADME, organism-based
[9] = Half life in Sprague-Dawley rat at 1.6 mg/kg, iv; format: ADME, organism-based; parameters: dose 1.6 mg/kg, route intravenous; conditions: in vivo
[10] = Oral bioavailability in Sprague-Dawley rat at 4.0 mg/kg, po; format: ADME, organism-based; conditions: in vivo

Chain of Cathepsin S (P25774 whole entry): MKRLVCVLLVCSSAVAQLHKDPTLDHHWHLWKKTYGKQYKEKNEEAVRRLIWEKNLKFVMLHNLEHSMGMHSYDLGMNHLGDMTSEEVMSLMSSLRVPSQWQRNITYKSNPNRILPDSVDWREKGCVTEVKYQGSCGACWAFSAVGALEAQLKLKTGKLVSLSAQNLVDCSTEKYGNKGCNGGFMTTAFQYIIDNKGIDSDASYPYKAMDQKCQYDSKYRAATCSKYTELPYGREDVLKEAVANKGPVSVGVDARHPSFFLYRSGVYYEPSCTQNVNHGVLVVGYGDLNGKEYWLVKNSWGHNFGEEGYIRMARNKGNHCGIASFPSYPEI

Row | SMILES | IC50 (Cathepsin S) [µM] | IC50 (Cathepsin K) [µM] | IC50 (Procathepsin L) [µM] | further results
1 | COc1ccc(Cc2cc3cnc(C#N)nc3n2CCC2CCCCC2)cc1 | 0.11 | 0.28 | > 1 | 
2 | N#Cc1ncc2cc(Cc3ccc(Cl)cc3)n(CCC3CCCCCCC3)c2n1 | 0.099 | > 1 | > 1 | 
3 | N#Cc1ncc2cc(COc3ccccn3)n(CCC3CCCCC3)c2n1 | 0.011 | 0.25 | 0.79 | 
4 | CC(=O)N1CCC(c2ccc(OCc3cc4cnc(C#N)nc4n3CCC3CCCCC3)cc2)CC1 | 0.015 | > 1 | > 1 | Cmax [1]: 17 nM; AUC [2]: 0.103 µM·h; clearance [3]: 88.3 mL/min/kg; half-life [4]: 1.3 h; bioavailability [5]: 25%
5 | CC(C)C[C@@H](NC(=O)N1CCOCC1)C(=O)N[C@@H](/C=C/S(=O)(=O)c1ccccc1)CCc1ccccc1 |  |  |  | Activity [6]: Active
6 | CCC(=O)Nc1ccc(OCc2cc3cnc(C#N)nc3n2CCC2CCCCC2)cc1 | 0.012 | > 1.5 | > 4 | 
7 | N#Cc1ncc2cc(Cc3ccc(Cl)cc3)n(CCC3CCCCC3)c2n1 | 0.021 | 0.22 | 0.32 | 
8 | N#Cc1ncc2cc(Cc3ccc(Cl)cc3)n(CCc3ccccc3)c2n1 | 0.064 | 0.1 | 0.023 | 
9 | N#Cc1ncc2cc(COc3ccc(C(=O)O)cc3)n(CCC3CCCCC3)c2n1 | 0.016 | > 2 | > 2 | Activity [7]: inactive
10 | N#Cc1ncc2cc(Cc3ccc(Cl)cc3)n(CCc3cccc(Cl)c3)c2n1 | 0.19 | > 1 | 0.04 | 
11 | CC(=O)N1CC=C(c2ccc(OCc3cc4cnc(C#N)nc4n3CCC3CCCCC3)cc2)CC1 | 0.013 | > 1 | > 1 | Cmax [1]: 43 nM; AUC [2]: 0.346 µM·h; clearance [3]: 41.7 mL/min/kg; half-life [4]: 1.4 h; bioavailability [5]: 38%
12 | N#Cc1ncc2cc(Cc3ccc(Cl)cc3)n(CCCC3CCCCC3)c2n1 | 0.15 | > 1 | > 1 | 
13 | N#Cc1ncc2cc(CNc3ccccc3)n(CCC3CCCCC3)c2n1 | 0.024 | > 1 | > 1 | 
14 | N#Cc1ncc2cc(Cc3ccc(Cl)cc3)n(CC3CCCCC3)c2n1 | 0.11 | 0.006 | 0.37 | 
15 | N#Cc1ncc2cc(Cc3ccc(Cl)cc3)n(CCc3ccc(Cl)cc3)c2n1 | 0.019 | > 1 | 0.086 | 
16 | N#Cc1ncc2cc(Cc3ccc(Cl)cc3)n(CCC3CCCCCC3)c2n1 | 0.033 | > 1 | 0.84 | 
17 | N#Cc1ncc2cc(Cc3ccc(Cl)cc3)n(CCN3CCCCC3)c2n1 | > 1 | > 1 | > 1 | 
18 | N#Cc1ncc2cc(Cc3cccc4ccccc34)n(CCC3CCCCC3)c2n1 | 0.44 |  |  | 
19 | N#Cc1ncc2cc(CC3CCCCC3)n(CCC3CCCCC3)c2n1 | 0.14 |  | > 1 | 
20 | CC(C)(C)Cn1c(Cc2ccc(Cl)cc2)cc2cnc(C#N)nc21 |  | < 0.001 | 0.096 | 
21 | CC(C)(C)CCCn1c(Cc2ccc(Cl)cc2)cc2cnc(C#N)nc21 | 0.32 | 0.1 | > 1 | 
22 | CN(Cc1cc2cnc(C#N)nc2n1CCC1CCCCC1)c1ccccc1 | 0.052 | > 1 | > 1 | 

Now from value to compound, other results behind:

Row | IC50 (Cathepsin S) [µM] | IC50 (Cathepsin K) [µM] | IC50 (Procathepsin L) [µM] | SMILES | further results
23 | 0.006 | 0.48 | > 1 | N#Cc1ncc2cc(CSc3ccncc3)n(CCC3CCCCC3)c2n1 | 
24 | 0.007 | 0.39 | > 1 | N#Cc1ncc2cc(COc3cccc(C(N)=O)c3)n(CCC3CCCCC3)c2n1 | 
25 | 0.002 | < 0.001 | 0.018 | CC(C)(C)CCn1c(Cc2ccc(Cl)cc2)cc2cnc(C#N)nc21 | Activity [6]: Active
26 | 0.01 | > 1 | > 1 | N#Cc1ncc2cc(COc3ccccc3)n(CCC3CCCCC3)c2n1 | 
27 | 0.007 | 0.017 | 0.26 | N#Cc1ncc2cc(Cc3ccc(Cl)cc3)n(CCC3CCCC3)c2n1 | 
28 | 0.008 | > 1 | > 1 | CC(=O)Nc1ccc(OCc2cc3cnc(C#N)nc3n2CCC2CCCCC2)cc1 | 
29 | 0.009 | > 1.5 | > 4 | CC(=O)N1CCN(c2ccc(OCc3cc4cnc(C#N)nc4n3CCC3CCCCC3)cc2)CC1 | Cmax [1]: 34 nM; AUC [2]: 0.242 µM·h; clearance [3]: 66.7 mL/min/kg; half-life [4]: 1.2 h; bioavailability [5]: 47%; Activity [6]: Active
30 | 0.002 | 0.28 | > 1 | N#Cc1ncc2cc(COc3ccc(C(N)=O)cc3)n(CCC3CCCCC3)c2n1 | clearance [8]: 83.3 mL/min/kg; half-life [9]: 0.7 h; Cmax [1]: 25 nM; AUC [2]: 0.108 µM·h; bioavailability [10]: 21%
31 | 0.006 | > 5 | > 5 | N#Cc1ncc2cc(COc3cccc(CCC(=O)O)c3)n(CCC3CCCCC3)c2n1 | Activity [7]: inactive
